Test results from ChEMBL document CHEMBL1147862, “Studies on synthesis and pharmacological activities of 3,6-disubstituted-1,2,4-triazolo[3,4-b]-1,3,4-thiadiazoles and their dihydro analogues” (2007).

What was measured:
Type in all cases: functional
Mus musculus [1] = experiment: Analgesic activity in Swiss mouse assessed as increase in reaction time at 20 mg/kg, po after 30 mins by Eddy's hot plate technique
How it was run: (§1)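 Swiss mice of either sex, 25–35 g, placed one at a time on a hot plate held at 55 °C. End point is paw licking or jumping, whichever comes first, with a 15 s cut-off to avoid paw injury. Reaction time is recorded and reported as percent increase in reaction time.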

Mus musculus [2] = experiment: Analgesic activity in Swiss mouse assessed as increase in reaction time at 20 mg/kg, po after 60 mins by Eddy's hot plate technique; how it was run: as §1
Mus musculus [3] = experiment: Analgesic activity in Swiss mouse assessed as increase in reaction time at 20 mg/kg, po after 90 mins by Eddy's hot plate technique; how it was run: as §1
Candida albicans [4] = experiment: Antifungal activity against Candida albicans at 10 ug/ml by paper disc method; details: read-out: IZ
Candida albicans [5] = experiment: Antifungal activity against Candida albicans at 20 ug/ml by paper disc method; details: read-out: IZ
Candida albicans [6] = experiment: Antifungal activity against Candida albicans at 30 ug/ml by paper disc method; details: read-out: IZ
Aspergillus niger [7] = experiment: Antifungal activity against Aspergillus niger at 10 ug/ml by paper disc method; details: read-out: IZ
Aspergillus niger [8] = experiment: Antifungal activity against Aspergillus niger at 20 ug/ml by paper disc method; details: read-out: IZ
Aspergillus niger [9] = experiment: Antifungal activity against Aspergillus niger at 30 ug/ml by paper disc method; details: read-out: IZ
Escherichia coli [10] = experiment: Antibacterial activity against Escherichia coli at 10 ug/ml by agar plate diffusion technique; details: read-out: IZ
Escherichia coli [11] = experiment: Antibacterial activity against Escherichia coli at 20 ug/ml by agar plate diffusion technique; details: read-out: IZ
Escherichia coli [12] = experiment: Antibacterial activity against Escherichia coli at 30 ug/ml by agar plate diffusion technique; details: read-out: IZ
Pseudomonas aeruginosa [13] = experiment: Antibacterial activity against Pseudomonas aeruginosa at 10 ug/ml by agar plate diffusion technique; details: read-out: IZ
Pseudomonas aeruginosa [14] = experiment: Antibacterial activity against Pseudomonas aeruginosa at 20 ug/ml by agar plate diffusion technique; details: read-out: IZ
Pseudomonas aeruginosa [15] = experiment: Antibacterial activity against Pseudomonas aeruginosa at 30 ug/ml by agar plate diffusion technique; details: read-out: IZ
Bacillus subtilis [16] = experiment: Antibacterial activity against Bacillus subtilis at 10 ug/ml by agar plate diffusion technique; details: read-out: IZ
Bacillus subtilis [17] = experiment: Antibacterial activity against Bacillus subtilis at 20 ug/ml by agar plate diffusion technique; details: read-out: IZ
Bacillus subtilis [18] = experiment: Antibacterial activity against Bacillus subtilis at 30 ug/ml by agar plate diffusion technique; details: read-out: IZ
Staphylococcus aureus [19] = experiment: Antibacterial activity against Staphylococcus aureus at 10 ug/ml by agar plate diffusion technique; details: read-out: IZ
Staphylococcus aureus [20] = experiment: Antibacterial activity against Staphylococcus aureus at 20 ug/ml by agar plate diffusion technique; details: read-out: IZ
Staphylococcus aureus [21] = experiment: Antibacterial activity against Staphylococcus aureus at 30 ug/ml by agar plate diffusion technique; details: read-out: IZ
Rattus norvegicus [22] = experiment: Antiinflammatory activity in Wistar Albino rat assessed as inhibition of carrageenan-induced paw oedema at 20 mg/kg after 1 hr relative to control
How it was run: (§2)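 Wistar albino rats, 150–200 g, six per group, dosed orally with a 20 mg/kg suspension; control gets 0.1 ml 1% gum acacia. After 30 min, 0.1 ml 1% carrageenan in saline is injected subplantar into the right hind paw. Paw volume is read by plethysmograph at 0–4 h. Inhibition = 100(1 − Vtest/Vcontrol) on mean volume increase.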

Rattus norvegicus [23] = experiment: Antiinflammatory activity in Wistar Albino rat assessed as inhibition of carrageenan-induced paw oedema at 20 mg/kg after 2 hrs relative to control; how it was run: as §2
Rattus norvegicus [24] = experiment: Antiinflammatory activity in Wistar Albino rat assessed as inhibition of carrageenan-induced paw oedema at 20 mg/kg after 3 hrs relative to control; how it was run: as §2
Rattus norvegicus [25] = experiment: Antiinflammatory activity in Wistar Albino rat assessed as inhibition of carrageenan-induced paw oedema at 20 mg/kg after 4 hrs relative to control; how it was run: as §2

| Structure (SMILES) | Activity (Mus musculus [1]) [%] | Activity (Mus musculus [2]) [%] | Activity (Mus musculus [3]) [%] | zone of inhibition at 10 µg/mL (Candida albicans [4]) [mm] | zone of inhibition at 20 µg/mL (Candida albicans [5]) [mm] | zone of inhibition at 30 µg/mL (Candida albicans [6]) [mm] | zone of inhibition at 10 µg/mL (Aspergillus niger [7]) [mm] | zone of inhibition at 20 µg/mL (Aspergillus niger [8]) [mm] | zone of inhibition at 30 µg/mL (Aspergillus niger [9]) [mm] | zone of inhibition at 10 µg/mL (Escherichia coli [10]) [mm] | zone of inhibition at 20 µg/mL (Escherichia coli [11]) [mm] | zone of inhibition at 30 µg/mL (Escherichia coli [12]) [mm] | zone of inhibition at 10 µg/mL (Pseudomonas aeruginosa [13]) [mm] | zone of inhibition at 20 µg/mL (Pseudomonas aeruginosa [14]) [mm] | zone of inhibition at 30 µg/mL (Pseudomonas aeruginosa [15]) [mm] | zone of inhibition at 10 µg/mL (Bacillus subtilis [16]) [mm] | zone of inhibition at 20 µg/mL (Bacillus subtilis [17]) [mm] | zone of inhibition at 30 µg/mL (Bacillus subtilis [18]) [mm] | zone of inhibition at 10 µg/mL (Staphylococcus aureus [19]) [mm] | zone of inhibition at 20 µg/mL (Staphylococcus aureus [20]) [mm] | other results |
| --- | --- | --- | --- | --- | --- | --- | --- | --- | --- | --- | --- | --- | --- | --- | --- | --- | --- | --- | --- | --- | --- |
| COc1ccc(Cc2nnc3sc(-c4ccnc5ccccc45)nn23)cc1OC | 7.55 | 16.8 | 21.96 | 6.14 | 13.7 | 17.8 | 6.32 | 13 | 18 | 7.85 | 14.4 | 18.6 | 7.7 | 14.1 | 18.2 | 7.4 | 13.3 | 18.7 | 6.96 | 12.6 | zone of inhibition at 30 µg/mL (Staphylococcus aureus [21]): 18.3 mm; inhibition in vivo at 20 mg/kg (Rattus norvegicus [22]): 14.6%; inhibition in vivo at 20 mg/kg (Rattus norvegicus [23]): 17.1%; inhibition in vivo at 20 mg/kg (Rattus norvegicus [24]): 19.1%; inhibition in vivo at 20 mg/kg (Rattus norvegicus [25]): 24.8% |
| COc1ccc(Cl)c(-c2nnc3sc(-c4cc(-c5ccccc5)nc5ccccc45)nn23)c1 | 5.34 | 15.68 | 26.85 | 5.64 | 12.8 | 18.8 | 6.04 | 11.6 | 17.6 | 6.86 | 11.7 | 16.5 | 6.72 | 11.4 | 15.5 | 6.82 | 11.2 | 16.2 | 5.82 | 10.1 | zone of inhibition at 30 µg/mL (Staphylococcus aureus [21]): 16.4 mm; inhibition in vivo at 20 mg/kg (Rattus norvegicus [22]): 11.6%; inhibition in vivo at 20 mg/kg (Rattus norvegicus [23]): 17.2%; inhibition in vivo at 20 mg/kg (Rattus norvegicus [24]): 20.1%; inhibition in vivo at 20 mg/kg (Rattus norvegicus [25]): 24.5% |
| Cc1occc1-c1nnc2n1NC(c1ccco1)S2 (stereo not given) | 5.68 | 15.18 | 26.14 | 5.41 | 11 | 14.8 | 5.21 | 8.12 | 14.2 | 4.82 | 8.04 | 15.2 | 6.67 | 12.3 | 17.7 | 5.33 | 10.7 | 11.3 | 6.67 | 12.3 | zone of inhibition at 30 µg/mL (Staphylococcus aureus [21]): 13.3 mm; inhibition in vivo at 20 mg/kg (Rattus norvegicus [22]): 16.4%; inhibition in vivo at 20 mg/kg (Rattus norvegicus [23]): 21.6%; inhibition in vivo at 20 mg/kg (Rattus norvegicus [24]): 24.1%; inhibition in vivo at 20 mg/kg (Rattus norvegicus [25]): 25.9% |
| Cc1occc1-c1nnc2sc(-c3ccnc(Cl)c3)nn12 | 6.04 | 11.35 | 20.34 | 7.26 | 14 | 21.9 | 7.38 | 14.3 | 20.7 | 7.48 | 14.8 | 20.2 | 7.79 | 13.8 | 20.6 | 7.82 | 14.6 | 20.4 | 7.82 | 14.7 | zone of inhibition at 30 µg/mL (Staphylococcus aureus [21]): 19.2 mm; inhibition in vivo at 20 mg/kg (Rattus norvegicus [22]): 10.1%; inhibition in vivo at 20 mg/kg (Rattus norvegicus [23]): 15.3%; inhibition in vivo at 20 mg/kg (Rattus norvegicus [24]): 24.1%; inhibition in vivo at 20 mg/kg (Rattus norvegicus [25]): 27.1% |
| COc1ccc(Cc2nnc3sc(-c4cc(-c5ccccc5)nc5ccccc45)nn23)cc1OC | 5.36 | 17.26 | 25.11 | 5.82 | 11.4 | 17.9 | 6.14 | 11.5 | 16.7 | 6.08 | 11.3 | 16.9 | 5.92 | 10.8 | 16 | 5.76 | 10.2 | 15.9 | 5.12 | 10.3 | zone of inhibition at 30 µg/mL (Staphylococcus aureus [21]): 16.7 mm; inhibition in vivo at 20 mg/kg (Rattus norvegicus [22]): 12.3%; inhibition in vivo at 20 mg/kg (Rattus norvegicus [23]): 18.7%; inhibition in vivo at 20 mg/kg (Rattus norvegicus [24]): 20.2%; inhibition in vivo at 20 mg/kg (Rattus norvegicus [25]): 22.2% |
